From ChEMBL document CHEMBL1158356, “Synthesis, anti-tuberculosis activity and 3D-QSAR study of amino acid conjugates of 4-(adamantan-1-yl) group containing quinolines” (Eur J Med Chem, 2009)
pIC50: −log10 of the molar value. ≈ marks a conversion by molar mass, not a printed value.

Tests used:
[1] = system: Mycobacterium tuberculosis; assay: Antimycobacterial activity against rifampicin/isoniazid-susceptible Mycobacterium tuberculosis H37Rv ATCC 27294 by BACTEC 460 radiometric method; assay type: functional, organism-based
How it was run: (§1)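 Radiometric BACTEC 460 growth test on H37Rv (ATCC 27294). Compounds reaching at least 90% inhibition at 6.25 were retested at the lower concentrations 3.125 and 1.0, with % inhibition recorded. […] Isoniazid served as the reference standard.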

[2] = system: Mycobacterium tuberculosis; assay: Antimycobacterial activity against rifampicin/isoniazid-susceptible Mycobacterium tuberculosis H37Rv ATCC 27294 at 6.25 ug/ml after 5 days by microplate alamar blue assay; assay type: functional; conditions: H37Rv ATCC 27294, 120 h
How it was run: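 M. tuberculosis H37Rv (ATCC 27294, rifampicin- and isoniazid-susceptible) screened by Microplate Alamar Blue Assay at a single concentration of 6.25; read-out is % growth inhibition. Compounds showing fluorescence were instead tested in the BACTEC 460 radiometric system.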

Vero = assay: Cytotoxicity against african green monkey Vero cells up to 50 ug/ml; assay type: cell-based; conditions: chlorocebus sabaeus
[3] = system: Mycobacterium tuberculosis; assay: Antimycobacterial activity against rifampicin/isoniazid-susceptible Mycobacterium tuberculosis H37Rv ATCC 27294 at 1 ug/ml by BACTEC 460 radiometric method; assay type: functional; how it was run: as §1
[4] = system: Mycobacterium tuberculosis; assay: Antimycobacterial activity against rifampicin/isoniazid-susceptible Mycobacterium tuberculosis H37Rv ATCC 27294 at 3.125 ug/ml by BACTEC 460 radiometric method; assay type: functional; how it was run: as §1

Compound | pIC50 [1] | inhibition at 6.25 µg/mL [2] [%] | also measured
CC(C)(C)OC(=O)NCC(=O)NNC(=O)c1cc(C23CC4CC(CC(C4)C2)C3)c2ccccc2n1 | 5.06 | 60 | 
CSCC[C@H](NC(=O)OC(C)(C)C)C(=O)NNC(=O)c1cc(C23CC4CC(CC(C4)C2)C3)c2ccccc2n1 | 5.05 | 56 | 
NNC(=O)[C@H](Cc1c[nH]c2ccccc12)NC(=O)c1cc(C23CC4CC(CC(C4)C2)C3)c2ccccc2n1 | 5.08 | 60 | 
NNC(=O)[C@H](CCC(N)=O)NC(=O)c1cc(C23CC4CC(CC(C4)C2)C3)c2ccccc2n1 | 4.85 | 50 | 
COC(=O)[C@H](C)NC(=O)c1cc(C23CC4CC(CC(C4)C2)C3)c2ccccc2n1 | 5.23 | 73 | 
N=C(N)NCCC[C@H](NC(=O)c1cc(C23CC4CC(CC(C4)C2)C3)c2ccccc2n1)C(=O)NN | 7.67 |  | Activity (Vero): Non-toxic; inhibition at 1 µg/mL [3]: 99%
CC[C@H](C)[C@H](NC(=O)c1cc(C23CC4CC(CC(C4)C2)C3)c2ccccc2n1)C(=O)OC | 5.79 | 90 | 
COC(=O)[C@H](CCCNC(=N)N)NC(=O)c1cc(C23CC4CC(CC(C4)C2)C3)c2ccccc2n1 | 6.87 |  | Activity (Vero): Non-toxic; inhibition at 3.125 µg/mL [4]: 99%
CC(C)(C)OC(=O)N[C@@H](CCCNC(=N)N)C(=O)NNC(=O)c1cc(C23CC4CC(CC(C4)C2)C3)c2ccccc2n1 | 7.26 |  | Activity (Vero): Non-toxic; inhibition at 3.125 µg/mL [4]: 99%
CC(C)(C)OC(=O)N[C@@H](Cc1c[nH]cn1)C(=O)NNC(=O)c1cc(C23CC4CC(CC(C4)C2)C3)c2ccccc2n1 | 7.25 |  | Activity (Vero): Non-toxic; inhibition at 3.125 µg/mL [4]: 99%
N[C@@H](Cc1ccccc1)C(=O)NNC(=O)c1cc(C23CC4CC(CC(C4)C2)C3)c2ccccc2n1 | 5.50 | 81 | 
C[C@H](NC(=O)c1cc(C23CC4CC(CC(C4)C2)C3)c2ccccc2n1)C(=O)NN | 5.45 | 82 | 
NCCCC[C@H](NC(=O)c1cc(C23CC4CC(CC(C4)C2)C3)c2ccccc2n1)C(=O)NN | 4.71 | 36 | 
COC(=O)[C@H](CCC(N)=O)NC(=O)c1cc(C23CC4CC(CC(C4)C2)C3)c2ccccc2n1 | 4.94 | 55 | 
CCC(C)[C@H](NC(=O)OC(C)(C)C)C(=O)NNC(=O)c1cc(C23CC4CC(CC(C4)C2)C3)c2ccccc2n1 (stereo partly specified) | 5.89 | 90 | 
N[C@@H](Cc1c[nH]c2ccccc12)C(=O)NNC(=O)c1cc(C23CC4CC(CC(C4)C2)C3)c2ccccc2n1 | 5.01 | 56 | 
COC(=O)[C@H](CCCNC(=O)OCc1ccccc1)NC(=O)c1cc(C23CC4CC(CC(C4)C2)C3)c2ccccc2n1 | 5.23 | 66 | 
COC(=O)CNC(=O)c1cc(C23CC4CC(CC(C4)C2)C3)c2ccccc2n1 | 4.81 | 52 | 
NC(=O)c1cc(C23CC4CC(CC(C4)C2)C3)c2ccccc2n1 |  | 98 | 
CC(C)(C)OC(=O)NCCC[C@H](NC(=O)OC(C)(C)C)C(=O)NNC(=O)c1cc(C23CC4CC(CC(C4)C2)C3)c2ccccc2n1 | 5.51 | 75 | 
CC(C)(C)OC(=O)N[C@@H](Cc1c[nH]c2ccccc12)C(=O)NNC(=O)c1cc(C23CC4CC(CC(C4)C2)C3)c2ccccc2n1 | 7.29 |  | Activity (Vero): Non-toxic; inhibition at 3.125 µg/mL [4]: 99%
COC(=O)[C@H](Cc1ccc(OCc2ccccc2)cc1)NC(=O)c1cc(C23CC4CC(CC(C4)C2)C3)c2ccccc2n1 | 5.10 | 58 | 
N[C@@H](Cc1c[nH]cn1)C(=O)NNC(=O)c1cc(C23CC4CC(CC(C4)C2)C3)c2ccccc2n1 | 5.73 | 88 | 
CC(C)C[C@H](NC(=O)OC(C)(C)C)C(=O)NNC(=O)c1cc(C23CC4CC(CC(C4)C2)C3)c2ccccc2n1 | 5.89 | 90 | 
C[C@H](NC(=O)OC(C)(C)C)C(=O)NNC(=O)c1cc(C23CC4CC(CC(C4)C2)C3)c2ccccc2n1 | 5.76 | 88 | 
NCCC[C@H](NC(=O)c1cc(C23CC4CC(CC(C4)C2)C3)c2ccccc2n1)C(=O)NN | 4.91 | 48 | 
NNC(=O)[C@H](Cc1c[nH]cn1)NC(=O)c1cc(C23CC4CC(CC(C4)C2)C3)c2ccccc2n1 | 6.86 | 99 | 

Compound | pIC50 [1] | inhibition at 6.25 µg/mL [2] [%] | also measured
COC(=O)[C@H](Cc1ccccc1)NC(=O)c1cc(C23CC4CC(CC(C4)C2)C3)c2ccccc2n1 | 5.05 | 60 | 
C[C@H](N)C(=O)NNC(=O)c1cc(C23CC4CC(CC(C4)C2)C3)c2ccccc2n1 | 4.64 | 41 | 
NNC(=O)c1ccncc1 [ISONIAZID] |  |  | MIC99 [1]: 1 µg/mL (≈ 7.29 µM)
CC(C)C[C@H](N)C(=O)NNC(=O)c1cc(C23CC4CC(CC(C4)C2)C3)c2ccccc2n1 | 5.32 | 75 | 
COC(=O)[C@H](Cc1c[nH]cn1)NC(=O)c1cc(C23CC4CC(CC(C4)C2)C3)c2ccccc2n1 | 7.16 |  | Activity (Vero): Non-toxic; inhibition at 3.125 µg/mL [4]: 99%
CSCC[C@H](NC(=O)c1cc(C23CC4CC(CC(C4)C2)C3)c2ccccc2n1)C(=O)NN | 5.18 | 68 | 
CC(C)(C)OC(=O)N[C@@H](Cc1ccccc1)C(=O)NNC(=O)c1cc(C23CC4CC(CC(C4)C2)C3)c2ccccc2n1 | 5.71 | 85 | 
NCC(=O)NNC(=O)c1cc(C23CC4CC(CC(C4)C2)C3)c2ccccc2n1 | 4.52 | 35 | 
CC(C)(C)OC(=O)N[C@@H](CCC(N)=O)C(=O)NNC(=O)c1cc(C23CC4CC(CC(C4)C2)C3)c2ccccc2n1 | 4.96 | 51 | 
NNC(=O)[C@H](Cc1ccccc1)NC(=O)c1cc(C23CC4CC(CC(C4)C2)C3)c2ccccc2n1 | 4.87 | 50 | 
NCCC[C@H](N)C(=O)NNC(=O)c1cc(C23CC4CC(CC(C4)C2)C3)c2ccccc2n1 | 4.39 | 26 | 
CCC(C)[C@H](N)C(=O)NNC(=O)c1cc(C23CC4CC(CC(C4)C2)C3)c2ccccc2n1 (stereo partly specified) | 5.32 | 75 | 
N=C(N)NCCC[C@H](N)C(=O)NNC(=O)c1cc(C23CC4CC(CC(C4)C2)C3)c2ccccc2n1 | 5.94 | 92 | 
NNC(=O)[C@H](Cc1ccc(O)cc1)NC(=O)c1cc(C23CC4CC(CC(C4)C2)C3)c2ccccc2n1 | 4.78 | 44 | 
CC(C)C[C@H](NC(=O)c1cc(C23CC4CC(CC(C4)C2)C3)c2ccccc2n1)C(=O)NN | 5.53 | 83 | 
NC(=O)CC[C@H](N)C(=O)NNC(=O)c1cc(C23CC4CC(CC(C4)C2)C3)c2ccccc2n1 | 4.77 | 45 | 
COC(=O)[C@H](CCCCNC(=O)OCc1ccccc1)NC(=O)c1cc(C23CC4CC(CC(C4)C2)C3)c2ccccc2n1 | 5.50 | 78 | 
COC(=O)[C@H](CC(C)C)NC(=O)c1cc(C23CC4CC(CC(C4)C2)C3)c2ccccc2n1 | 5.53 | 83 | 
NNC(=O)c1cc(C23CC4CC(CC(C4)C2)C3)c2ccccc2n1 |  | 99 | 
NCCCC[C@H](N)C(=O)NNC(=O)c1cc(C23CC4CC(CC(C4)C2)C3)c2ccccc2n1 | 5.14 | 66 | 
CC(C)(C)OC(=O)N[C@@H](Cc1ccc(OCc2ccccc2)cc1)C(=O)NNC(=O)c1cc(C23CC4CC(CC(C4)C2)C3)c2ccccc2n1 | 4.89 | 42 | 
CC[C@H](C)[C@H](NC(=O)c1cc(C23CC4CC(CC(C4)C2)C3)c2ccccc2n1)C(=O)NN | 5.21 | 70 | 
COC(=O)[C@H](Cc1c[nH]c2ccccc12)NC(=O)c1cc(C23CC4CC(CC(C4)C2)C3)c2ccccc2n1 | 5.38 | 75 | 
COC(=O)[C@H](CCSC)NC(=O)c1cc(C23CC4CC(CC(C4)C2)C3)c2ccccc2n1 | 5.64 | 86 | 
CSCC[C@H](N)C(=O)NNC(=O)c1cc(C23CC4CC(CC(C4)C2)C3)c2ccccc2n1 | 5.02 | 59 | 
NNC(=O)CNC(=O)c1cc(C23CC4CC(CC(C4)C2)C3)c2ccccc2n1 | 5.15 | 70 | 
N[C@@H](Cc1ccc(O)cc1)C(=O)NNC(=O)c1cc(C23CC4CC(CC(C4)C2)C3)c2ccccc2n1 | 4.86 | 48 | 
